Each structure is given as a SMILES string. Values without a mark were called inactive.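 Rule for the calls: active = cytochrome c release activity at 50 µM, scaled between control wells and rounded, of 10% or more; inactive = the rest.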

The source of these data is PubChem BioAssay AID504407 (Broad Institute, 2011).

A short description of the assay: mitochondrial cyt c release, wild-type CHL-1 – biochemical, cytochrome c ELISA, dry powder, counter-screen for A1 inhibitor project (AID 504407). The following applies: CHL-1 isolated mitochondria, at 50 µM, active compounds read high. In short, it runs like this:
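Test system: isolated mitochondria from wild-type CHL-1 cells; technique: cytochrome c ELISA absorbance, 450 nm with 540 nm correction; read-out: cytochrome c in supernatant after 8000 g pelleting; schedule: compound exposure of mitochondria, 30 min at 30 °C; control set: DMSO-treated negative controls, tBid-treated positive controls; medium: AT buffer, 80 mM KCl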
On the technique in general: ELISA stands for enzyme-linked immunosorbent assay.

As to `Cn1c(=O)c([N+](=O)[O-])c(Cl)c2ccccc21`, the cytochrome c release activity was 0.1%.
